ChEMBL document CHEMBL5108039, “Piperazine tethered bergenin heterocyclic hybrids: design, synthesis, anticancer activity, and molecular docking studies” (RSC Med Chem, 2022)
Calls of active or inactive are those of the source. The calls are words filed in the database; no cut-off is given here.

Key:
CAL-27 [1] = experiment: Cell cycle arrest in human CAL-27 cells assessed as accumulation at G0/G1 phase at 0.5 uM incubated for 24 hrs by flow cytometry (reference value: 77.6 %); format: functional
CAL-27 [2] = experiment: Induction of apoptosis in human CAL-27 cells assessed as necrotic cells at 0.5 uM incubated for 24 hrs by Annexin V-FITC/PI staining based flow cytometric analysis (reference value: 0.0 %); format: functional
Summary of the method: (§1)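 CAL27 cells were treated with vehicle, doxorubicin or test compounds at 10–63 μM, and apoptosis was assessed by annexin V–FITC/PI staining with flow cytometry. Cells were scored as live, early apoptotic, late apoptotic or necrotic. The vehicle was DMSO (0.01%).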

CAL-27 [3] = experiment: Cell cycle arrest in human CAL-27 cells assessed as accumulation at S phase at 0.5 uM incubated for 24 hrs by flow cytometry (reference value: 3.6 %); format: functional
CAL-27 [4] = experiment: Induction of apoptosis in human CAL-27 cells assessed as early apoptotic cells at 0.5 uM incubated for 24 hrs by Annexin V-FITC/PI staining based flow cytometric analysis (reference value: 0.1 %); format: functional; summary of the method: as §1
SCC-9 [5] = experiment: Induction of apoptosis in human SCC-9 cells assessed as necrotic cells at 0.5 uM incubated for 24 hrs by Annexin V-FITC/PI staining based flow cytometric analysis (reference value: 0.1 %); format: functional
SCC-9 [6] = experiment: Cell cycle arrest in human SCC-9 cells assessed as accumulation at G2/M phase at 0.5 uM incubated for 24 hrs by flow cytometry (reference value: 14.2 %); format: functional
[7] = Cytotoxicity against human BEAS-2B cells assessed as cell growth inhibition; format: toxicity, cell-based
Summary of the method: (§2)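 Compounds were dissolved in sterile DMSO as 10 mg ml−1 stocks and tested in vitro for cytotoxicity in a cell-line panel, with DMSO (0.01%) as vehicle control and doxorubicin as standard. Mean IC50 values were reported, and the normal lung epithelial cells were tested up to 100 μM.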

HCT-15 = experiment: Cytotoxicity against human HCT-15 cells assessed as cell growth inhibition; format: functional, cell-based
Summary of the method: (§3)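 Compounds were dissolved in sterile DMSO as 10 mg ml−1 stocks and tested for in vitro growth inhibition of human cancer cell lines. Doxorubicin was the standard drug and DMSO (0.01%) the vehicle control. IC50 values are reported as means.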

SCC-9 [8] = experiment: Cell cycle arrest in human SCC-9 cells assessed as accumulation at S phase at 0.5 uM incubated for 24 hrs by flow cytometry (reference value: 14.4 %); format: functional
A549 = experiment: Cytotoxicity against human A549 cells assessed as cell growth inhibition; format: functional, cell-based; summary of the method: as §2
CAL-27 [9] = experiment: Induction of apoptosis in human CAL-27 cells assessed as late apoptotic cells at 0.5 uM incubated for 24 hrs by Annexin V-FITC/PI staining based flow cytometric analysis (reference value: 0.1 %); format: functional; summary of the method: as §1
SCC-9 [10] = experiment: Cell cycle arrest in human SCC-9 cells assessed as accumulation at G0/G1 phase at 0.5 uM incubated for 24 hrs by flow cytometry (reference value: 70.8 %); format: functional
SCC-9 [11] = experiment: Cytotoxicity against human SCC-9 cells assessed as cell growth inhibition; format: functional, cell-based; summary of the method: as §3
SCC-9 [12] = experiment: Induction of apoptosis in human SCC-9 cells assessed as early apoptotic cells at 0.5 uM incubated for 24 hrs by Annexin V-FITC/PI staining based flow cytometric analysis (reference value: 2.8 %); format: functional
SCC-9 [13] = experiment: Induction of apoptosis in human SCC-9 cells assessed as live cells at 0.5 uM incubated for 24 hrs by Annexin V-FITC/PI staining based flow cytometric analysis (reference value: 95.7 %); format: functional
SCC-9 [14] = experiment: Induction of apoptosis in human SCC-9 cells assessed as late apoptotic cells at 0.5 uM incubated for 24 hrs by Annexin V-FITC/PI staining based flow cytometric analysis (reference value: 1.4 %); format: functional
CAL-27 [15] = experiment: Cell cycle arrest in human CAL-27 cells assessed as accumulation at G2/M phase at 0.5 uM incubated for 24 hrs by flow cytometry (reference value: 11.9 %); format: functional
CAL-27 [16] = experiment: Cytotoxicity against human CAL-27 cells assessed as cell growth inhibition; format: functional, cell-based; summary of the method: as §3
CAL-27 [17] = experiment: Induction of apoptosis in human CAL-27 cells assessed as live cells at 0.5 uM incubated for 24 hrs by Annexin V-FITC/PI staining based flow cytometric analysis (reference value: 99.8 %); format: functional; summary of the method: as §1
CAL-27 [18] = experiment: Induction of apoptosis in human CAL-27 cells assessed as necrotic cells at 21 uM incubated for 24 hrs by Annexin V-FITC/PI staining based flow cytometric analysis (reference value: 0.0 %); format: functional
CAL-27 [19] = experiment: Induction of apoptosis in human CAL-27 cells assessed as upregulation of Bax gene expression at 42 uM by qRT-PCR analysis; format: functional, cell-based
Summary of the method: (§4)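 CAL27 cells were treated with test agents at different concentrations. Relative mRNA levels of vimentin, E-cad, Nanog, Oct-4, Bax and Bcl-2 were then quantified by qRT-PCR as apoptosis, EMT and stemness markers.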

CAL-27 [20] = experiment: Cell cycle arrest in human CAL-27 cells assessed as accumulation at G0/G1 phase at 42 uM incubated for 24 hrs by flow cytometry (reference value: 77.6 %); format: functional
CAL-27 [21] = experiment: Induction of apoptosis in human CAL-27 cells assessed as live cells at 42 uM incubated for 24 hrs by Annexin V-FITC/PI staining based flow cytometric analysis (reference value: 99.8 %); format: functional; summary of the method: as §1
CAL-27 [22] = experiment: Induction of apoptosis in human CAL-27 cells assessed as downregulation of vimentin gene expression at 42 uM by qRT-PCR analysis; format: functional, cell-based
Summary of the method: (§5)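 CAL27 cells were treated with test compounds at several concentrations. Relative expression of vimentin, E-cad, Nanog, Oct-4, Bax and BcL-2 was measured by qRT-PCR against vehicle-treated control cells.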

CAL-27 [23] = experiment: Induction of apoptosis in human CAL-27 cells assessed as upregulation of E-cad gene expression at 21 uM by qRT-PCR analysis; format: functional, cell-based; summary of the method: as §4
CAL-27 [24] = experiment: Induction of apoptosis in human CAL-27 cells assessed as late apoptotic cells at 42 uM incubated for 24 hrs by Annexin V-FITC/PI staining based flow cytometric analysis (reference value: 0.1 %); format: functional; details: in the assay text read “early apoptotic cells” for “late apoptotic cells”; summary of the method: as §1
CAL-27 [25] = experiment: Induction of apoptosis in human CAL-27 cells assessed as early apoptotic cells at 21 uM incubated for 24 hrs by Annexin V-FITC/PI staining based flow cytometric analysis (reference value: 0.1 %); format: functional; summary of the method: as §1
CAL-27 [26] = experiment: Cell cycle arrest in human CAL-27 cells assessed as accumulation at S phase at 42 uM incubated for 24 hrs by flow cytometry (reference value: 3.6 %); format: functional
CAL-27 [27] = experiment: Induction of apoptosis in human CAL-27 cells assessed as late apoptotic cells at 21 uM incubated for 24 hrs by Annexin V-FITC/PI staining based flow cytometric analysis (reference value: 0.1 %); format: functional; summary of the method: as §1
CAL-27 [28] = experiment: Induction of apoptosis in human CAL-27 cells assessed as downregulation of Nanog gene expression at 21 uM by qRT-PCR analysis; format: functional, cell-based; summary of the method: as §5
CAL-27 [29] = experiment: Induction of apoptosis in human CAL-27 cells assessed as upregulation of Bax gene expression at 21 uM by qRT-PCR analysis; format: functional, cell-based; summary of the method: as §4
CAL-27 [30] = experiment: Induction of apoptosis in human CAL-27 cells assessed as downregulation of vimentin gene expression at 21 uM by qRT-PCR analysis; format: functional, cell-based; summary of the method: as §5
CAL-27 [31] = experiment: Cell cycle arrest in human CAL-27 cells assessed as accumulation at S phase at 21 uM incubated for 24 hrs by flow cytometry (reference value: 3.6 %); format: functional
CAL-27 [32] = experiment: Induction of apoptosis in human CAL-27 cells assessed as downregulation of Nanog gene expression at 42 uM by qRT-PCR analysis; format: functional, cell-based; summary of the method: as §5
CAL-27 [33] = experiment: Induction of apoptosis in human CAL-27 cells assessed as downregulation of Oct-4 gene expression at 21 uM by qRT-PCR analysis; format: functional, cell-based; summary of the method: as §5
CAL-27 [34] = experiment: Cell cycle arrest in human CAL-27 cells assessed as accumulation at G0/G1 phase at 21 uM incubated for 24 hrs by flow cytometry (reference value: 77.6 %); format: functional
CAL-27 [35] = experiment: Induction of apoptosis in human CAL-27 cells assessed as downregulation of Oct-4 gene expression at 42 uM by qRT-PCR analysis; format: functional, cell-based; summary of the method: as §5
CAL-27 [36] = experiment: Induction of apoptosis in human CAL-27 cells assessed as upregulation of E-cad gene expression at 42 uM by qRT-PCR analysis; format: functional, cell-based; summary of the method: as §4
CAL-27 [37] = experiment: Induction of apoptosis in human CAL-27 cells assessed as downregulation of BcL-2 gene expression at 21 uM by qRT-PCR analysis; format: functional, cell-based; summary of the method: as §5
CAL-27 [38] = experiment: Cell cycle arrest in human CAL-27 cells assessed as accumulation at G2/M phase at 42 uM incubated for 24 hrs by flow cytometry (reference value: 11.9 %); format: functional
CAL-27 [39] = experiment: Cell cycle arrest in human CAL-27 cells assessed as accumulation at G2/M phase at 21 uM incubated for 24 hrs by flow cytometry (reference value: 11.9 %); format: functional
CAL-27 [40] = experiment: Induction of apoptosis in human CAL-27 cells assessed as early apoptotic cells at 42 uM incubated for 24 hrs by Annexin V-FITC/PI staining based flow cytometric analysis (reference value: 0.1 %); format: functional; summary of the method: as §1
CAL-27 [41] = experiment: Induction of apoptosis in human CAL-27 cells assessed as live cells at 21 uM incubated for 24 hrs by Annexin V-FITC/PI staining based flow cytometric analysis (reference value: 99.8 %); format: functional; summary of the method: as §1
CAL-27 [42] = experiment: Induction of apoptosis in human CAL-27 cells assessed as downregulation of BcL-2 gene expression at 42 uM by qRT-PCR analysis; format: functional, cell-based; summary of the method: as §5
MCF7 = experiment: Cytotoxicity against human MCF7 cells assessed as cell growth inhibition; format: functional, cell-based; summary of the method: as §3
CAL-27 [43] = experiment: Induction of apoptosis in human CAL-27 cells assessed as necrotic cells at 42 uM incubated for 24 hrs by Annexin V-FITC/PI staining based flow cytometric analysis (reference value: 0.0 %); format: functional

COc1cccc2c1C(=O)c1c(O)c3c(c(O)c1C2=O)C[C@@](O)(C(=O)CO)C[C@@H]3O[C@H]1C[C@H](N)[C@H](O)[C@H](C)O1 [DOXORUBICIN]
Activity (CAL-27 [1]): 59.7%
Activity (CAL-27 [2]): 24.4%
Activity (CAL-27 [3]): 4.2%
Activity (CAL-27 [4]): 0.7%
Activity (SCC-9 [5]): 51.5%
Activity (SCC-9 [6]): 55.6%
IC50 [7]: 800 nM
IC50 (HCT-15): 800 nM
Activity (SCC-9 [8]): 16.31%
IC50 (A549): 800 nM
Activity (CAL-27 [9]): 58.9%
Activity (SCC-9 [10]): 29%
IC50 (SCC-9 [11]): 390 nM
Activity (SCC-9 [12]): 0.3%
Activity (SCC-9 [13]): 7.1%
Activity (SCC-9 [14]): 41%
Activity (CAL-27 [15]): 34.3%
IC50 (CAL-27 [16]): 0.4 µM
Activity (CAL-27 [17]): 16%

COc1c(O)c(CN2CCN(S(=O)(=O)c3ccc(I)cc3)CC2)c2c(c1O)C1O[C@H](CO)[C@@H](O)[C@H](O)C1OC2=O (stereo partly specified)
Activity (CAL-27 [18]): 1.1%
Activity (CAL-27 [19]): Active
Activity (CAL-27 [20]): 83.7%
Activity (CAL-27 [21]): 94.6%
Activity (CAL-27 [22]): Active
Activity (CAL-27 [23]): Active
Activity (CAL-27 [24]): 1.7%
Activity (CAL-27 [25]): 1.1%
Activity (CAL-27 [26]): 1.9%
Activity (CAL-27 [27]): 0.7%
Activity (CAL-27 [28]): Active
Activity (CAL-27 [29]): Active
Activity (CAL-27 [30]): Active
Activity (CAL-27 [31]): 3.5%
IC50 [7]: > 100000 nM
IC50 (HCT-15): > 100000 nM
Activity (CAL-27 [32]): Active
Activity (CAL-27 [33]): Active
Activity (CAL-27 [34]): 83.3%
Activity (CAL-27 [35]): Active
Activity (CAL-27 [36]): Active
Activity (CAL-27 [37]): Active
IC50 (A549): > 100000 nM
Activity (CAL-27 [38]): 11.5%
IC50 (SCC-9 [11]): > 100000 nM
Activity (CAL-27 [39]): 12.6%
Activity (CAL-27 [40]): 1.7%
Activity (CAL-27 [41]): 97.1%
Activity (CAL-27 [42]): Active
IC50 (MCF7): > 100 µM
IC50 (CAL-27 [16]): 41.6 µM
Activity (CAL-27 [43]): 2%
